Source: ChEMBL document CHEMBL2203144, “Synthesis and evaluation of antimicrobial activity of 4H-pyrimido[2,1-b]benzothiazole, pyrazole and benzylidene derivatives of curcumin” (Eur J Med Chem, 2012)
Active and inactive are the calls of the source. The calls are words filed in the database; no cut-off is given here.

Tests used:
Staphylococcus aureus = test: Antibacterial activity against Staphylococcus aureus ATCC 11632 after 24 hrs by broth microdilution method; assay type: functional
Outline: (§1)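 Microwell broth dilution in brain heart infusion broth (nutrient broth adjusted to pH 7.0). Inoculum from 16 h cultures, adjusted to 0.5 McFarland (1.5 × 10⁸ CFU/mL). 10 µL compound (serial dilutions 20 down to 0.625 or 0.312 µM/mL) plus 10 µL culture added to 150 µL broth. Incubated 24 h at 37 °C. MIC95 is the lowest concentration with no turbidity. Ciprofloxacin reference; inoculum and broth controls.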

Salmonella typhi = test: Antibacterial activity against Salmonella typhi ATCC 15499 after 24 hrs by broth microdilution method; assay type: functional
Outline: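 Broth microdilution in brain heart infusion broth in microwells. Inoculum was prepared from 16 h cultures adjusted to the 0.5 McFarland standard (1.5 × 10⁸ CFU/mL). Compounds were serially diluted from 20 down to 0.625 µM/mL and added to the broth, followed by the bacterial culture. Plates were incubated 24 h at 37 °C, with optical density read. MIC95 was the lowest concentration giving no turbidity. Inoculum and broth controls were included.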

Pseudomonas aeruginosa = test: Antibacterial activity against Pseudomonas aeruginosa ATCC 23564 after 24 hrs by broth microdilution method; assay type: functional; outline: as §1
Escherichia coli = test: Antibacterial activity against Escherichia coli ATCC 35218 after 24 hrs by broth microdilution method; assay type: functional; outline: as §1
Bacillus cereus = test: Antibacterial activity against Bacillus cereus MTCC 7350 after 24 hrs by broth microdilution method; assay type: functional; outline: as §1
Providencia rettgeri = test: Antibacterial activity against Providencia rettgeri DRDE after 24 hrs by broth microdilution method; assay type: functional; outline: as §1
Aspergillus niger [1] = test: Antifungal activity against Aspergillus niger after 72 hrs by agar disk diffusion method; assay type: functional
Outline: (§2)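 Sterile filter-paper discs dipped in the acetone dilutions of compound (20–0.315 µM/mL), then dried to remove acetone. Sabouraud dextrose agar plates spread with 1 mL fungal culture. Discs placed aseptically; one drug-free disc served as growth control; fluconazole reference. Plates incubated upright 72 h at 28 °C. Zone of inhibition measured in mm with a scale.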

Aspergillus fumigatus [2] = test: Antifungal activity against Aspergillus fumigatus after 72 hrs by agar disk diffusion method; assay type: functional; outline: as §2
Aspergillus flavus [3] = test: Antifungal activity against Aspergillus flavus after 72 hrs by agar disk diffusion method; assay type: functional; outline: as §2
[4] = Cytotoxicity against human L123 cells after 48 hrs by MTT assay; assay type: cell-based
Outline: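 MTT assay. 2×10³ cells per well in MEM + 10% FBS, attached 24 h, then treated at 5, 10, 20, 50 and 100 µM/mL for 48 h; controls received medium with 0.2% DMSO. Duplicate treatments. Cells PBS-washed, given MTT (stock 1 mg/mL) for 4 h at 37 °C. Formazan dissolved in DMSO, read at 590 nm. IC50 is the concentration reducing viability by 50%.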

Aspergillus flavus [5] = test: Antifungal activity against Aspergillus flavus after 72 hrs by broth dilution method; assay type: functional
Outline: (§3)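 Compounds and fluconazole reference were dissolved in acetone at 120 µM/mL and serially diluted to 20–0.315 µM/mL. 10 µL compound plus 10 µL fungal culture broth added to 150 µL Sabouraud dextrose medium per well. Optical density recorded, then incubated 72 h at 28 °C. MIC95 taken from absence of turbidity. Acetone-at-same-dilution solvent control.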

Aspergillus fumigatus [6] = test: Antifungal activity against Aspergillus fumigatus after 72 hrs by broth dilution method; assay type: functional; outline: as §3
Aspergillus niger [7] = test: Antifungal activity against Aspergillus niger after 72 hrs by broth dilution method; assay type: functional; outline: as §3
[8] = Salmonella enterica subsp. enterica serovar Typhi

SMILES	MIC95 (Staphylococcus aureus)	MIC95 (Salmonella typhi; [8])	MIC95 (Pseudomonas aeruginosa)	MIC95 (Escherichia coli)	MIC95 (Bacillus cereus)	MIC95 (Providencia rettgeri)	inhibition zone (IZ) (Aspergillus niger [1])	inhibition zone (IZ) (Aspergillus fumigatus [2])	inhibition zone (IZ) (Aspergillus flavus [3])	IC50 [4] [uM/ml]	MIC95 (Aspergillus flavus [5])	MIC95 (Aspergillus fumigatus [6])	MIC95 (Aspergillus niger [7])	MIC95 (Salmonella typhi) [uM/ml]
COc1cc(/C=C/C(=O)C2=C(/C=C/c3ccc(O)c(OC)c3)N=C3Sc4ccccc4N3C2c2c(Cl)cccc2Cl)ccc1O (centres undefined)	inactive	inactive	20 uM/ml	20 uM/ml	5 uM/ml	10 uM/ml	inactive	inactive	inactive	> 100	inactive	inactive	inactive	–
COc1cc(C=C(C(=O)/C=C/c2ccc(O)c(OC)c2)C(=O)/C=C/c2ccc(O)c(OC)c2)ccc1O	2.5 uM/ml	–	2.5 uM/ml	inactive	1.25 uM/ml	2.5 uM/ml	inactive	inactive	20 mm	> 100	1.25 uM/ml	inactive	inactive	5
COc1cc(/C=C/C(=O)C2=C(/C=C/c3ccc(O)c(OC)c3)N=C3Sc4ccccc4N3C2c2ccc(C)cc2)ccc1O (centres undefined)	20 uM/ml	inactive	inactive	10 uM/ml	5 uM/ml	20 uM/ml	inactive	inactive	inactive	–	inactive	inactive	inactive	–
COc1cc(/C=C/C(=O)C(=Cc2ccccc2O)C(=O)/C=C/c2ccc(O)c(OC)c2)ccc1O	1.25 uM/ml	–	1.25 uM/ml	2.5 uM/ml	1.25 uM/ml	1.25 uM/ml	17 mm	20 mm	inactive	50	inactive	2.5 uM/ml	2.5 uM/ml	5
COc1cc(/C=C/c2cc(/C=C/c3ccc(O)c(OC)c3)n(-c3ccc([N+](=O)[O-])cc3[N+](=O)[O-])n2)ccc1O	1.25 uM/ml	–	inactive	inactive	1.25 uM/ml	inactive	17 mm	inactive	20 mm	> 100	1.25 uM/ml	inactive	2.5 uM/ml	2.5
O=C(O)c1cn(C2CC2)c2cc(N3CCNCC3)c(F)cc2c1=O [CIPROFLOXACIN]	1.25 uM/ml	–	1.25 uM/ml	1.25 uM/ml	0.625 uM/ml	1.25 uM/ml	–	–	–	–	–	–	–	2.5
COc1cc(/C=C/C(=O)C2=C(/C=C/c3ccc(O)c(OC)c3)N=C3Sc4ccccc4N3C2c2ccc(O)cc2)ccc1O (centres undefined)	1.25 uM/ml	–	10 uM/ml	5 uM/ml	2.5 uM/ml	inactive	inactive	12 mm	inactive	–	inactive	5 uM/ml	inactive	20
COc1cc(/C=C/C(=O)C2=C(/C=C/c3ccc(O)c(OC)c3)N=C3Sc4ccccc4N3C2c2ccc([N+](=O)[O-])cc2)ccc1O (centres undefined)	inactive	–	10 uM/ml	5 uM/ml	2.5 uM/ml	10 uM/ml	10 mm	15 mm	inactive	> 100	inactive	20 uM/ml	10 uM/ml	20
COc1cc(/C=C/C(=O)C(=Cc2ccccc2)C(=O)/C=C/c2ccc(O)c(OC)c2)ccc1O	1.25 uM/ml	–	inactive	1.25 uM/ml	0.625 uM/ml	0.625 uM/ml	inactive	15 mm	inactive	–	inactive	2.5 uM/ml	inactive	2.5
COc1cc(/C=C/c2cc(/C=C/c3ccc(O)c(OC)c3)n(C(=O)c3ccncc3)n2)ccc1O	1.25 uM/ml	–	1.25 uM/ml	2.5 uM/ml	inactive	inactive	18 mm	inactive	22 mm	> 100	2.5 uM/ml	inactive	2.5 uM/ml	5
COc1cc(/C=C/C(=O)CC(=O)/C=C/c2ccc(O)c(OC)c2)ccc1O [CURCUMIN]	20 uM/ml	–	inactive	20 uM/ml	10 uM/ml	20 uM/ml	9 mm	12 mm	inactive	–	inactive	20 uM/ml	20 uM/ml	20
OC(Cn1cncn1)(Cn1cncn1)c1ccc(F)cc1F [FLUCONAZOLE]	–	–	–	–	–	–	18 mm	22 mm	25 mm	–	1.25 uM/ml	1.25 uM/ml	2.5 uM/ml	–
COc1cc(/C=C/c2cc(/C=C/c3ccc(O)c(OC)c3)n(C(N)=O)n2)ccc1O	inactive	inactive	5 uM/ml	2.5 uM/ml	inactive	2.5 uM/ml	15 mm	20 mm	inactive	–	inactive	1.25 uM/ml	5 uM/ml	–
COc1cc(/C=C/c2cc(/C=C/c3ccc(O)c(OC)c3)n(C(N)=S)n2)ccc1O	1.25 uM/ml	–	2.5 uM/ml	inactive	0.625 uM/ml	1.25 uM/ml	22 mm	25 mm	20 mm	–	1.25 uM/ml	2.5 uM/ml	2.5 uM/ml	2.5
COc1cc(/C=C/C(=O)C2=C(/C=C/c3ccc(O)c(OC)c3)N=C3Sc4ccccc4N3C2c2ccc(O)c(OC)c2)ccc1O (centres undefined)	inactive	–	5 uM/ml	10 uM/ml	2.5 uM/ml	10 uM/ml	inactive	inactive	11 mm	–	12 uM/ml	inactive	inactive	10
